Hits are enriched below; roughly 3.4% of the tested compounds scored in any of these assays.
RanGTP-Imp inh = disruptors of Ran-importin-beta complex formation – biochemical, FRET, CFP-Ran, YFP-importin-beta, homogeneous, primary screen. 1.1% of 300,000 active. cell-free CFP-Ran/YFP-importin-beta FRET ratio. AID 2216. inhibition, % (concentration not given with the values);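 active means more than half of the replicate wells show a fall in the fluorescence ratio signal beyond about 16%, limit read from the data, passing the limit was not always enough; inconclusive means exactly half of the replicate wells pass the set limit; inactive means fewer than half of replicates pass the limit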;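 further: 0% = DMSO wells and 100% = Ran loaded with GDP instead of GTP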
PHOSPHO1 block = PHOSPHO1 (human) inhibition. 1.1% of 290,000 active. Q8TCT1. inhibition, % at 13.3 µM. recombinant PHOSPHO1, absorbance phosphatase assay. AID 1565; in the data active means inhibition above about 60%
Runt-CBFb FRET = blocks binding of human RUNX1 Runt domain to CBFb. Q01196+Q13951. Cerulean-Runt/Venus-CBFb FRET ratio 530/480, 1 h. inhibition, % at 20 µM. 0.46% of 220,000 active;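 active means inhibition over about 50% at 20 µM in the single-dose screen, limit read from the data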;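 further: 0% = DMSO wells and 100% = excess unlabeled CBFb competitor control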
Target sequence (Q01196 whole entry, looked up, the tested form may be a part): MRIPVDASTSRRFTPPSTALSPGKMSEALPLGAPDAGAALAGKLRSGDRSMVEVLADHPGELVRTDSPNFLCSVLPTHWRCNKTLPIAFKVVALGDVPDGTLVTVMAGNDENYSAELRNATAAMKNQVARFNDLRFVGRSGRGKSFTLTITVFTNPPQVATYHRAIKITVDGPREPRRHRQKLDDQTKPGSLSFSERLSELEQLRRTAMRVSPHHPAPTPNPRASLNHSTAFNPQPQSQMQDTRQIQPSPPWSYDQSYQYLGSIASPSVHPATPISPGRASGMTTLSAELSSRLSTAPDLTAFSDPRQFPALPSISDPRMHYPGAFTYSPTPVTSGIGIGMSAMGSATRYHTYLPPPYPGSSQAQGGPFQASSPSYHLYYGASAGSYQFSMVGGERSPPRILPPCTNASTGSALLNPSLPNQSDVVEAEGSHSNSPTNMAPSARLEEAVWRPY
Target sequence (Q13951 whole entry, looked up, the tested form may be a part): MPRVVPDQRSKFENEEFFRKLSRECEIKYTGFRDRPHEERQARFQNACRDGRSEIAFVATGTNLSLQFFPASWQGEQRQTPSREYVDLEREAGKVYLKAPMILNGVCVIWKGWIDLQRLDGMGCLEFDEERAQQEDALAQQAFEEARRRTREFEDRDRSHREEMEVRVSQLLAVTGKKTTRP
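Doses: 20 µM compound in 1% DMSO | Material: Cerulean-labeled Runt domain protein | Amount: Each fluorescent fusion protein 100 nM | Schedule: Two 1 h room-temperature incubations shielded from light | Measured by: FRET fluorescence | Evaluation: Loss of energy transfer signal | Controls: Unlabeled CBFb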
Wee1 degr inh = human Wee1 degradation inhibition, primary screen; reporter increase, % at 5 µM; 1.2% of 220,000 active; AID 1321; P30291; HeLa Luc-Wee1K328M stability, luciferase luminescence; 100% = proteasome inhibitor MG132 effect;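 active means activation above the mean of all tested compounds plus 3 SD, set per screening run, cut at about 8.8% in these data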;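 further: cells exposed to compound for 20 h before luminescence read; 0% = DMSO alone and 100% = MG132 at 30 µM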
Runt-SMMHC FRET = blocks binding of human RUNX1 Runt domain to CBFb-SMMHC; inhibition, % at 20 µM; Cerulean-Runt/Venus-CBFb-SMMHC FRET ratio 530/480, 1 h; 0.74% of 220,000 active;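 active means mean inhibition across duplicate retests at 20 µM reaching about 50%, limit read from the data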;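 further: 0% = DMSO wells and 100% = wells with excess untagged CBFb-SMMHC; inhibitors lower the FRET ratio by blocking Runt binding to CBFb-SMMHC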
HMGR II inh = E. faecalis class II HMG-CoA reductase inhibition; purified E. faecalis HMGR, NADPH absorbance 340 nm kinetic; inhibition, % at 10 µM; 0.41% of 190,000 active;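 active means inhibition above a set limit, the median over all tested compounds plus 3 SD, cut at about 9.5% in these data; inconclusive means no clear call, values can overlap the other calls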;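 further: enzyme runs in reverse so mevalonate oxidation gives rising NADPH absorbance; 0% = complete reaction with DMSO and 100% = background rate lacking mevalonate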
Active calls of the source: *; ? = inconclusive; . = not tested or not shown; ! = not active in a repeat.

SMILES	RanGTP-Imp inh	PHOSPHO1 block	Runt-CBFb FRET	Wee1 degr inh	Runt-SMMHC FRET	HMGR II inh
O=C(c1cccc(-c2ccccc2F)c1)N1CC[C@@H](N2CCC(O)CC2)[C@H](O)C1	?	38	.	.	.	.
CCc1ccc(NC(=O)CSCc2ccc(C(=O)O)cc2)cc1	-1	44	2	-1	-8	21*
COc1ccccc1/C=C/C=N/n1c(-c2ccccc2)n[nH]c1=S	1	99*	12	1	12	.
O=[N+]([O-])c1cc(C(F)(F)F)ccc1NCC1CCCO1 (stereo unspecified)	-6	35	.	.	.	.
O=C(c1ccco1)N1N=C(c2ccc(Br)cc2)CC1(O)C(F)(F)F (stereo unspecified)	4	5	-1	-2	1	0
COc1ccc(-n2nc3c(N)n[nH]c3cc2=O)cc1	-14	8	-6	-2	-20	0
Cc1cc(=O)oc2cc(NS(=O)(=O)c3ccccc3)ccc12	3	12	38	-1	91*	.
Cc1ccc(-c2cc(C(=O)O)n(-c3ccc(S(N)(=O)=O)cc3)n2)cc1	1	21	2	5	-4	16*
CCOC(=O)C1C(c2ccc(OC)cc2)N(C)OC1(O)C(F)(F)F (stereo unspecified)	22*	4	0	-2	2	-5
O=C(NCc1n[nH]c(=S)n1-c1ccc(Cl)c(Cl)c1)c1ccc(S(=O)(=O)N2CCCCC2)cc1	-1	-128	.	.	.	.
CN1C(=O)NC(c2ccccc2)C2=C1CN(c1ccc3ccccc3c1)C2=O (stereo unspecified)	-5	21	-1	0	-3	-5
Cc1ccc(NC(=O)COC(=O)Cc2csc(-c3ccc(Cl)cc3)n2)cc1C	.	-2	1	15*	2	-4
C/C=C/Cn1c(Br)nc2c1c(=O)[nH]c(=O)n2C	0	10	-2	0	0	0
Cc1ccc(-c2nc3c(Cl)cc(Cl)cc3c(=O)n2O)cc1	3	.	.	.	.	.
O=[N+]([O-])c1cccc(-c2cn3nc(-c4ccccc4)c(-c4ccccc4)nc3n2)c1	70*	33	0	3	90	.
CCN1C(=O)c2cccc3c(S(=O)(=O)NCc4cccnc4)ccc1c23	23*	1	-23	1	57*	-2
COC(=O)c1[nH]c2ccc(C)cc2c1NC(=O)CN1CCc2cc(OC)c(OC)cc2C1	4	69*	0	0	-124	-1
CCOc1ccccc1-c1nc(-c2ccc(C)nc2OC)no1	-3	8	2	9.5*	-1	-7
Cc1ccc(C(=O)N2CCCC(N3CCN(c4ccccc4C)CC3)C2)c(=O)[nH]1 (stereo unspecified)	3	-4	.	.	.	.
N#Cc1cnc2nc(SCc3ccccc3)nn2c1	0	33	.	.	.	.
O=C(Nc1ccccc1-c1nc2ccccc2s1)c1ccco1	3	-19	-2	-2	1	-1
CSCC(C)N1CCC(Oc2cccc(C(=O)NCc3ccccn3)c2)CC1 (stereo unspecified)	30*	52	.	.	.	.
CC1=C(C#N)C(C)C2=C(CC(C)(C)CC2=O)N1 (stereo unspecified)	5	-12	22	3	50*	1
CCOC(=O)c1c(NC(=O)CCS(=O)(=O)c2ccccc2)sc2c1CCN(C)C2	126*	27	.	.	.	.
O=C(NNC(=S)Nc1ccc(Br)cc1)c1ccccc1	2	-23	.	.	.	.
SMILES	RanGTP-Imp inh	PHOSPHO1 block	Runt-CBFb FRET	Wee1 degr inh	Runt-SMMHC FRET	HMGR II inh
COC(=O)c1cc2occc2n1Cc1ccc(Cl)cc1	1	64*	3	0	-4	1
Cc1cccc(NC(=S)NNC(=O)c2ccc(Br)o2)c1	0	88*	0	-1	2	-8
CC1=C(C(=O)OCc2ccccc2)C(/C=C/c2ccccc2)NC(=S)N1 (stereo unspecified)	3	-6	3	1	0	10*
O=C(O)c1[nH]c2ccc([N+](=O)[O-])cc2c1-c1ccccc1	3	33	1	4	-2	.
CCOc1cc(C(=O)NC(C)CCc2ccccc2)cc(OCC)c1OCC (stereo unspecified)	-1	34	.	.	.	.
N=c1sc2ccccc2n1-c1ccccc1	35*	21	3	4	14	-8
CCN(CC(=O)NCc1ccc(Cl)cc1)C(=O)c1ccc(C#N)cc1	-2	46	.	.	.	.
Fc1ccc2[nH]c3c(N4CCN(c5ccccc5)CC4)ncnc3c2c1	?	-25	5	3	-2	-9
CCCCCC(=O)Nc1cc(S(=O)(=O)N2CCOCC2)ccc1N1CCCC1	-1	.	.	.	.	.
COc1ccc(N2C(=O)/C(=C/c3cccs3)NC2=S)cc1	-2	75*	35	-2	35	0
c1ccc(OCCSc2nc3ccccc3[nH]2)cc1	-2	-11	-2	0	-1	13*
O=C(Nc1cc2c(=O)n(-c3ccc(Oc4ccccc4)cc3)ccc2oc1=O)c1ccccc1	?	4	21	1	62*	-6
COc1ccc(C(=O)/C=C/NCc2ccc(C)cc2)cc1	25*	.	.	1	.	.
Cc1cccn2c(=O)c3cc(C(=O)NCCc4ccccc4)sc3nc12	0	11	.	.	.	.
COc1c(OC)c2[nH]c(=O)cc3c4ccccc4n(c1=O)c23	157*	.	.	.	.	.
CCCCn1c(CCNC(=O)c2cccs2)nc2ccccc21	?	-22	1	-2	-5	-5
Cc1ccc(S(=O)(=O)NCC(=O)N2CCCC2C(=O)O)cc1 (stereo unspecified)	4	13	.	.	.	.
C(=C\c1ccccc1)/CSc1nnc(-c2ccccc2)n1Cc1ccco1	-1	80*	15	3	9	-3
Cn1c(SCC(=O)N2CCOCC2)nnc1-c1cccc(NC(=O)c2ccccc2)c1	-3	92*	-9	-2	3	-2
CCOC(=O)/C(C#N)=C/c1c[nH]c2ccccc12	-2	6	1	10*!	8	-1
O=[N+]([O-])c1ccc(N/N=C/c2ccc(O)c(O)c2O)c(S(=O)(=O)N2CCOCC2)c1	-4	44	22	1	-11	22*
O=C(O)C1C2CCC(C2)C1C(=O)NCCc1cccc(Cl)c1 (stereo unspecified)	-4	.	.	.	.	.
CC(Sc1nc2nn(-c3ccccc3)c(=O)c-2c2n1CCCCC2)C(N)=O (stereo unspecified)	0	1	1	1	3	-2
CCC(C)COC(=O)C(C#N)c1nc2ccccc2nc1N1CCCCC1 (stereo unspecified)	23*	10	2	-3	0	1
CS/C(=N\S(=O)(=O)c1ccccc1)c1ccccc1	3	-5	12	0	-5	-1
COc1cccc(CNC(=O)C2CCC(CNc3nc(=S)[nH]c4ccccc34)CC2)c1 (stereo unspecified)	0	-19	0	2	2	0
